Experimental data taken from ChEMBL document CHEMBL1157665, “Novel 4-thiazolidinone derivatives as potential antifungal and antibacterial drugs” (2010).
In brackets after ≈: the same amount, converted by molar mass.

Tests used:
[1] = test system: Aspergillus niger; experiment: Antifungal activity against Aspergillus niger ATCC 6275 after 72 hrs by serial sub-cultivation method; assay type: functional; conditions: ATCC 6275, 72 h
How it was run: (§1)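 MFC was found by serial sub-cultivation of 2 µl into plates holding 100 µl broth per well, then incubation 72 h at 28 °C. MFC is the lowest concentration with no visible growth, taken as 99.5% killing of the original inoculum. Spore inocula came from malt agar cultures washed with 0.85% saline and 0.1% Tween 80.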

[2] = test system: Aspergillus versicolor; experiment: Antifungal activity against Aspergillus versicolor ATCC 11730 after 72 hrs by serial dilution method; assay type: functional; conditions: ATCC 11730, 72 h
How it was run: (§2)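 Fungi were kept on malt agar at 4 °C and sub-cultured monthly. Spores were washed off the agar with sterile 0.85% saline containing 0.1% Tween 80 (v/v). Modified microdilution in 96-well plates. MIC is the lowest concentration with no visible growth under the binocular microscope. Inoculum checked on malt agar for contamination and validity.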

[3] = test system: Aspergillus versicolor; experiment: Antifungal activity against Aspergillus versicolor ATCC 11730 after 72 hrs by serial sub-cultivation method; assay type: functional; conditions: ATCC 11730, 72 h; how it was run: as §1
[4] = test system: Aspergillus flavus; experiment: Antifungal activity against Aspergillus flavus ATCC 9643 after 72 hrs by serial dilution method; assay type: functional; conditions: ATCC 9643, 72 h; how it was run: as §2
[5] = test system: Aspergillus flavus; experiment: Antifungal activity against Aspergillus flavus ATCC 9643 after 72 hrs by serial sub-cultivation method; assay type: functional; conditions: ATCC 9643, 72 h; how it was run: as §1
[6] = test system: Fulvia fulva; experiment: Antifungal activity against Fulvia fulva TK 5318 after 72 hrs by serial dilution method; assay type: functional; conditions: TK 5318, 72 h; how it was run: as §2
[7] = test system: Fulvia fulva; experiment: Antifungal activity against Fulvia fulva TK 5318 after 72 hrs by serial sub-cultivation method; assay type: functional; conditions: TK 5318, 72 h; how it was run: as §1
[8] = test system: Bacillus cereus; experiment: Antibacterial activity against Bacillus cereus clinical isolate after 24 hrs; assay type: functional
How it was run: (§3)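 Broth microdilution MIC in 96-well plates. Compounds in LB broth with bacterial inoculum of 1.0 × 10^4 cfu per well, from suspensions adjusted with sterile saline to 1.0 × 10⁵ CFU/ml. Incubated 24 h at […] as printed. MIC taken as the lowest concentration with no visible growth under the binocular microscope. OD at 655 nm also read against blank. Streptomycin and ampicillin as positive controls. Duplicate, repeated three times.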

[9] = test system: Bacillus cereus; experiment: Antibacterial activity against Bacillus cereus clinical isolate after 72 hrs by serial sub-cultivation method; assay type: functional
How it was run: (§4)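 MBC was found by serial sub-cultivation of 2 µl from the MIC wells into plates holding 100 µl broth per well, then incubation for 72 h. MBC is the lowest concentration with no visible growth, i.e. 99.5% killing of the original inoculum. Bacterial inoculum was 1.0 × 10^4 cfu per well in LB broth. Duplicate, repeated three times.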

[10] = test system: Micrococcus flavus; experiment: Antibacterial activity against Micrococcus flavus ATCC 10240 after 24 hrs; assay type: functional; conditions: ATCC 10240, 24 h; how it was run: as §3
[11] = test system: Micrococcus flavus; experiment: Antibacterial activity against Micrococcus flavus ATCC 10240 after 72 hrs by serial sub-cultivation method; assay type: functional; conditions: ATCC 10240, 72 h; how it was run: as §4
[12] = test system: Staphylococcus aureus; experiment: Antibacterial activity against Staphylococcus aureus ATCC 6538 after 24 hrs; assay type: functional; conditions: ATCC 6538, 24 h; how it was run: as §3
[13] = test system: Staphylococcus aureus; experiment: Antibacterial activity against Staphylococcus aureus ATCC 6538 after 72 hrs by serial sub-cultivation method; assay type: functional; conditions: ATCC 6538, 72 h; how it was run: as §4
[14] = test system: Escherichia coli; experiment: Antibacterial activity against Escherichia coli ATCC 35210 after 24 hrs; assay type: functional; conditions: ATCC 35210, 24 h; how it was run: as §3
[15] = test system: Escherichia coli; experiment: Antibacterial activity against Escherichia coli ATCC 35210 after 72 hrs by serial sub-cultivation method; assay type: functional; conditions: ATCC 35210, 72 h; how it was run: as §4
[16] = test system: Pseudomonas aeruginosa; experiment: Antibacterial activity against Pseudomonas aeruginosa ATCC 27853 after 24 hrs; assay type: functional; conditions: ATCC 27853, 24 h; how it was run: as §3
[17] = test system: Pseudomonas aeruginosa; experiment: Antibacterial activity against Pseudomonas aeruginosa ATCC 27853 after 72 hrs by serial sub-cultivation method; assay type: functional; conditions: ATCC 27853, 72 h; how it was run: as §4
[18] = test system: Proteus mirabilis; experiment: Antibacterial activity against Proteus mirabilis after 24 hrs; assay type: functional; how it was run: as §3
[19] = test system: Proteus mirabilis; experiment: Antibacterial activity against Proteus mirabilis after 72 hrs by serial sub-cultivation method; assay type: functional; how it was run: as §4
[20] = test system: Salmonella typhimurium; experiment: Antibacterial activity against Salmonella Typhimurium ATCC 13311 after 24 hrs; assay type: functional, Salmonella enterica subsp. enterica serovar Typhimurium; conditions: Salmonella enterica, ATCC 13311, 24 h; how it was run: as §3
[21] = test system: Salmonella typhimurium; experiment: Antibacterial activity against Salmonella Typhimurium ATCC 13311 after 72 hrs by serial sub-cultivation method; assay type: functional, Salmonella enterica subsp. enterica serovar Typhimurium; conditions: Salmonella enterica, ATCC 13311, 72 h; how it was run: as §4
[22] = test system: Listeria monocytogenes; experiment: Antibacterial activity against Listeria monocytogenes NCTC 7973 after 24 hrs; assay type: functional; conditions: NCTC 7973, 24 h; how it was run: as §3
[23] = test system: Listeria monocytogenes; experiment: Antibacterial activity against Listeria monocytogenes NCTC 7973 after 72 hrs by serial sub-cultivation method; assay type: functional; conditions: NCTC 7973, 72 h; how it was run: as §4
[24] = test system: Talaromyces funiculosus; experiment: Antifungal activity against Penicillium funiculosum ATCC 36839 after 72 hrs by serial dilution method; assay type: functional; conditions: ATCC 36839, 72 h; how it was run: as §2
[25] = test system: Talaromyces funiculosus; experiment: Antifungal activity against Penicillium funiculosum ATCC 36839 after 72 hrs by serial sub-cultivation method; assay type: functional; conditions: ATCC 36839, 72 h; how it was run: as §1
[26] = test system: Penicillium ochrochloron; experiment: Antifungal activity against Penicillium ochrochloron ATCC 9112 after 72 hrs by serial dilution method; assay type: functional; conditions: ATCC 9112, 72 h; how it was run: as §2
[27] = test system: Penicillium ochrochloron; experiment: Antifungal activity against Penicillium ochrochloron ATCC 9112 after 72 hrs by serial sub-cultivation method; assay type: functional; conditions: ATCC 9112, 72 h; how it was run: as §1
[28] = test system: Trichoderma viride; experiment: Antifungal activity against Trichoderma viride IAM 5061 after 72 hrs by serial dilution method; assay type: functional; conditions: IAM 5061, 72 h; how it was run: as §2
[29] = test system: Trichoderma viride; experiment: Antifungal activity against Trichoderma viride IAM 5061 after 72 hrs by serial sub-cultivation method; assay type: functional; conditions: IAM 5061, 72 h; how it was run: as §1
[30] = test system: Aspergillus niger; experiment: Antifungal activity against Aspergillus niger ATCC 6275 after 72 hrs by serial dilution method; assay type: functional; conditions: ATCC 6275, 72 h; how it was run: as §2
[31] = test system: Aspergillus fumigatus; experiment: Antifungal activity against Aspergillus fumigatus plant isolate after 72 hrs by serial dilution method
[32] = test system: Aspergillus fumigatus; experiment: Antifungal activity against Aspergillus fumigatus plant isolate after 72 hrs by serial sub-cultivation method

| MIC [8] [µM] | MIC [10] [µM] | MIC [12] [µM] | MIC [14] [µM] | MIC [16] [µM] | MIC [18] [µM] | MIC [20] [µM] | Compound | MFC [1] [µM] | MIC [2] [µM] | MFC [3] [µM] | MIC [4] [µM] | MFC [5] [µM] | MIC [6] [µM] | MFC [7] [µM] | MBC [9] [µM] | MBC [11] [µM] | MBC [13] [µM] | MBC [15] [µM] | MBC [17] [µM] | MBC [19] [µM] | other results |
| --- | --- | --- | --- | --- | --- | --- | --- | --- | --- | --- | --- | --- | --- | --- | --- | --- | --- | --- | --- | --- | --- |
| 16.4 (≈ 7.48 µg/mL) | 11 (≈ 5.02 µg/mL) | 16.4 (≈ 7.48 µg/mL) | 21.9 (≈ 9.99 µg/mL) | 21.9 (≈ 9.99 µg/mL) | 43.8 (≈ 20 µg/mL) | 21.9 (≈ 9.99 µg/mL) | O=C1N/C(=N/c2nc(C34CC5CC(CC(C5)C3)C4)cs2)S/C1=C\c1cccc(Cl)c1 | 21.9 (≈ 9.99 µg/mL) | 11 (≈ 5.02 µg/mL) | 21.9 (≈ 9.99 µg/mL) | 16.4 (≈ 7.48 µg/mL) | 21.9 (≈ 9.99 µg/mL) | 16.4 (≈ 7.48 µg/mL) | 21.9 (≈ 9.99 µg/mL) | 21.9 (≈ 9.99 µg/mL) | 21.9 (≈ 9.99 µg/mL) | 43.8 (≈ 20 µg/mL) | 43.8 (≈ 20 µg/mL) | 43.8 (≈ 20 µg/mL) | 65.7 (≈ 30 µg/mL) | MBC [21]: 43.8 µM (≈ 20 µg/mL); MIC [22]: 21.9 µM (≈ 9.99 µg/mL); MBC [23]: 43.8 µM (≈ 20 µg/mL); MIC [24]: 21.9 µM (≈ 9.99 µg/mL); MFC [25]: 21.9 µM (≈ 9.99 µg/mL); MIC [26]: 5.5 µM (≈ 2.51 µg/mL); MFC [27]: 11 µM (≈ 5.02 µg/mL); MIC [28]: 11 µM (≈ 5.02 µg/mL); MFC [29]: 21.9 µM (≈ 9.99 µg/mL); MIC [30]: 11 µM (≈ 5.02 µg/mL); MIC [31]: 11 µM (≈ 5.02 µg/mL); MFC [32]: 21.9 µM (≈ 9.99 µg/mL) |
| 43 (≈ 25 µg/mL) | 86 (≈ 50 µg/mL) | 172 (≈ 100 µg/mL) | 172 (≈ 100 µg/mL) | 172 (≈ 100 µg/mL) | 172 (≈ 100 µg/mL) | 172 (≈ 100 µg/mL) | CN[C@@H]1[C@H](O[C@H]2[C@H](O[C@H]3[C@H](O)[C@@H](O)[C@H](N=C(N)N)[C@@H](O)[C@@H]3N=C(N)N)O[C@@H](C)[C@]2(O)C=O)O[C@@H](CO)[C@H](O)[C@H]1O [STREPTOMYCIN] | – | – | – | – | – | – | – | 86 (≈ 50 µg/mL) | 172 (≈ 100 µg/mL) | 344 (≈ 200 µg/mL) | 344 (≈ 200 µg/mL) | 344 (≈ 200 µg/mL) | 344 (≈ 200 µg/mL) | MBC [21]: 344 µM (≈ 200 µg/mL); MIC [22]: 258 µM (≈ 150 µg/mL); MBC [23]: 516 µM (≈ 300 µg/mL) |
| – | – | – | – | – | – | – | CC(=O)N1CCN(c2ccc(OCC3COC(Cn4ccnc4)(c4ccc(Cl)cc4Cl)O3)cc2)CC1 (centres undefined) [KETOCONAZOLE] | 950 (≈ 505 µg/mL) | 380 (≈ 202 µg/mL) | 950 (≈ 505 µg/mL) | 2850 (≈ 1510 µg/mL) | 3800 (≈ 2020 µg/mL) | 380 (≈ 202 µg/mL) | 950 (≈ 505 µg/mL) | – | – | – | – | – | – | MIC [24]: 380 µM (≈ 202 µg/mL); MFC [25]: 950 µM (≈ 505 µg/mL); MIC [26]: 3800 µM (≈ 2020 µg/mL); MFC [27]: 3800 µM (≈ 2020 µg/mL); MIC [28]: 4750 µM (≈ 2520 µg/mL); MFC [29]: 5700 µM (≈ 3030 µg/mL); MIC [30]: 380 µM (≈ 202 µg/mL); MIC [31]: 380 µM (≈ 202 µg/mL); MFC [32]: 950 µM (≈ 505 µg/mL) |
